High-throughput results: PubChem BioAssay, several laboratories
The list is not random: actives were taken first. Their share in the collection is about 3.8%.
Granule exo inh = lytic granule exocytosis inhibition. inhibition, % at 10 µM. AID 651702. TALL-104 LAMP-1 surface exposure, flow cytometry; cells stimulated with thapsigargin and PMA. actives 0.66% (n = 360,000);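 active = inhibition above about 55%, limit read from the data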
rCAG RNA binder = r(CAG) repeat RNA binding; TO-PRO-1 dye displacement fluorescence; actives 1.3% (n = 370,000); inhibition, % at 3 µM;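 active = inhibition above the plate cutoff, the mean of all test compounds on that plate plus 3 SD, cut at about 35% in these data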;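 also: 0% = DMSO alone and 100% = 100 µM mitoxantrone as full dye displacement; higher means more dye released from RNA so lower well fluorescence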
V-ATPase pH = alters yeast V-ATPase proton transport; S. cerevisiae, pHLuorin cytosolic pH fluorescence; response, % at 10 µM; actives 0.37% (n = 350,000); in the data active = response mostly above about 7.3%, no sharp cut-off; inactive = mostly below about 5.4%; also: actives read high
MPTP inh = permeability transition pore inhibition; isolated mouse mitochondria, Ca2+ swelling absorbance, 30 min; inhibition, % at 10 µM; actives 1.4% (n = 360,000); AID 602449;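 active = inhibition of 50% or more, scaled per plate between neutral and stimulator controls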;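 also: 0% = DMSO wells given calcium and 100% = 1 mM EGTA wells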
T cell HTS = T cell immune modulators affecting CD8 T cell-vesicle binding; 2C CD8+ T cell-vesicle binding, flow cytometry; stronger effect = lower value; actives 0.068% (n = 330,000); response (vesicle binding), % at 7 µM;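 active = response, share of CD8 T cells binding vesicles, and their 90th percentile fluorescence all below set limits, cut at about 80% in these data, passing the limit was not always enough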;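 also: values below 100% mean blocked vesicle binding to the CD8+ T cells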
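System: murine 2C transgenic CD8+ T lymphocytes; also added: QL9-loaded Drosophila micro-vesicles; times: binding 1.5 h at 37 °C; measured by: flow cytometry, PE anti-B7-1 (FL2) versus Alexa647 anti-CD8 (FL8), PFA-fixed; control set: Peptide-free naked vesicles (low) and QL9 vesicles with 0.7% DMSO vehicle (high)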
Beta2AR agonist = activates human beta-2 adrenergic receptor causing internalization | actives 0.43% (n = 340,000) | Am2.2-beta2AR cells, FAP receptor internalization, flow cytometry | P07550 | response, % (concentration not given with the values);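 active = response above a set limit, near 3 SD of response in nonfluorescent compounds, cut at about 42% in these data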
Target sequence (P07550 whole entry, looked up): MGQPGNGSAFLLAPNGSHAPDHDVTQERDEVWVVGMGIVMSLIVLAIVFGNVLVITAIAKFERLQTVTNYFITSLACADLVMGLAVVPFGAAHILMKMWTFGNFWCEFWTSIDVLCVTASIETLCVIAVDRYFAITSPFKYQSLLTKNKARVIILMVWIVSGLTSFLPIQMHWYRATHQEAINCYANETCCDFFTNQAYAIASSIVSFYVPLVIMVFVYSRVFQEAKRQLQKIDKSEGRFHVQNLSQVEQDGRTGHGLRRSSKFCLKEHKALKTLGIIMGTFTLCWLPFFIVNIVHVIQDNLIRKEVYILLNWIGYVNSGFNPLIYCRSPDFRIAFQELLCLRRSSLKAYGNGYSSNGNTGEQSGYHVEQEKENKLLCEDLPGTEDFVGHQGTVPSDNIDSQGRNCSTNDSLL
rCAG bind conf = r(CAG) RNA repeat binding, confirmation. actives 70% (n = 4,300). shares compounds with rCAG RNA binder. TO-PRO-1 dye displacement fluorescence. AID 652065. inhibition, % at 3 µM;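 active = inhibition above a per-plate cutoff, the mean inhibition of sample wells plus 3 SD, cut at about 35% in these data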;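 also: loss of TO-PRO-1 fluorescence as compound displaces dye from 1x1 AA loop RNA; 0% = DMSO only wells and 100% = 100 µM mitoxantrone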
DNA CAG counter = DNA CAG dye complex inhibition counter-screen; shares compounds with rCAG RNA binder; d(CAG) DNA oligo TO-PRO-1 dye displacement, fluorescence; inhibition, % at 3 µM; actives 94% (n = 4,300);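 active = inhibition above its plate's cutoff, the mean test-well inhibition plus 3 SD, cut at about 4.8% in these data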;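 also: 0% = DNA dye mix with DMSO and 100% = 100 µM mitoxantrone; hits displace the dye from DNA and so lower well fluorescence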
dCAG dye DR = DNA CAG dye complex inhibition, dose response counter-screen | actives 20% (n = 250) | IC50, µM | DNA CAG/GTC duplex TO-PRO-1 dye displacement fluorescence | shares compounds with rCAG RNA binder; in the data active = IC50 below about 10 µM
* = called active by the depositor; i = inactive; nt = no result given.

SMILES	Granule exo inh	rCAG RNA binder	V-ATPase pH	MPTP inh	T cell HTS	Beta2AR agonist	rCAG bind conf	DNA CAG counter	others
COc1cc(/C=C/c2ccc3cccc(O)c3n2)c(Br)cc1O	-20	48*	5	0	612	-177	45*	21*
COc1cc(C=NNC(=O)c2ccccc2NS(=O)(=O)c2cccs2)cc(OC)c1O	-1	42*	2	0	153	18	51*	12*
O=C(Cc1cccc2ccccc12)Nc1cc(Cl)ccc1C(=O)O	3	46*	-3	2	408	-4	35*	8.1*
COc1cc(NC(=O)C(c2ccccc2)c2ccccc2)c(C(=O)O)cc1OC	-2	21	3	0	180	6	nt	nt
CC(C)(Sc1ccc(CCN(CCCCC2CCCCC2)C(=O)NC2CCCCC2)cc1)C(=O)O	4	49*	-1	-4	441	5	55*	17*	dCAG dye DR=>30
COc1ccccc1C(=O)N1CCC(Oc2cccnc2)CC1	nt	0	nt	nt	nt	nt	nt	nt
COc1ccc(OC)c(C=NNC(=O)c2ccccc2NS(=O)(=O)c2cccs2)c1	-2	60*	-1	3	187	18	50*	15*
O=C(OCc1cn(Cc2ccc(F)cc2F)nn1)N1CCCC1	nt	3	nt	nt	nt	nt	nt	nt
COc1ccc(S[C@]2(C(=O)N3CCN(c4ncccn4)CC3)CC(=O)N(C(=O)c3ccccc3)[C@@H]2c2ccc(OC)cc2)cc1	nt	15	nt	nt	nt	nt	nt	nt
CCOc1ccc(C(=O)/C=C/c2ccc(OC)c(OC)c2)cc1	0	-1	-4	0	134	3	nt	nt
COc1ccccc1-n1c(C)cc(/C=C2/C(=N)N3C(=NC2=O)SN=C3S(C)(=O)=O)c1C	-2	80*	-2	20	776	0	77*	42*
O=C(N/N=C/c1c(O)n(Cc2ccccc2)c(=O)c2ccccc12)c1cccnc1	0	69*	4	15	334	-6	64*	25*
O=C(O)CSc1nc(-c2ccccc2)nc2c1oc1ccccc12	-3	59*	-2	1	212	8	48*	14*
CC(/C=C/c1ccc(N(C)C)cc1)=N/N=C1/NC(=O)CC(C(=O)Nc2ccc(Cl)cc2)S1 (stereo not drawn)	6	41*	-4	3	191	2	41*	14*
O=C(/C=C/c1ccco1)OCC(=O)c1ccc(OC(F)F)cc1	-4	11	0	-1	220	2	nt	nt
Cc1cc(S(=O)(=O)Nc2c(C(=O)O)[nH]c3ccccc23)ccc1F	-1	21	0	4	394	0	nt	nt
COc1ccc([C@@H]2CC=C(C(=O)O)[C@H](c3ccc(C(C)(C)C)cc3)N2S(=O)(=O)c2ccc(C)cc2)cc1OC	-10	67*	2	0	227	5	66*	28*
COC(=O)[C@]12C[C@H](CC(=O)NCCCN3CCCC3=O)C(=O)N(Cc3ccco3)C1=C[C@H](C(C)C)O[C@@H]2C1CC1	nt	-1	nt	nt	nt	nt	nt	nt
COc1ccc(C(=O)OC2CCCCC2CN(C)C)cc1 (stereo not drawn)	22	2	6	1	9	1	nt	nt
O=C(Nc1ccccc1O)c1c(O)c2c([nH]c1=O)CCCC2	7	44*	-1	3	203	9	40*	27*
COc1ccc(C(=O)O)cc1NC(=S)NC(=O)c1ccc(-c2ccc(Cl)cc2)o1	2	40*	-3	0	nt	-4	72*	32*	dCAG dye DR=7.7*
O=S(=O)(c1ccc(Nc2ccc(-c3ccc4c(c3)OCCO4)nn2)cc1)N1CCCC1	-2	15	5	1	130	13	nt	nt
CC(C)(C)c1ccc(C(=O)NN=C2CCCC2)cc1	-3	-1	-3	0	204	-2	nt	nt
O=C(O)CN1C(=O)/C(=C\c2cccc(OCc3ccccc3)c2)SC1=S	-9	81*	-2	2	196	1	72*	35*
CC(C)S(=O)(=O)c1nsc2nc(=O)c(/C=C3\C=Nc4ccccc43)c(N)n12	-2	88*	1	19	602	8	85*	55*
SMILES	Granule exo inh	rCAG RNA binder	V-ATPase pH	MPTP inh	T cell HTS	Beta2AR agonist	rCAG bind conf	DNA CAG counter	others
CC(C)C(N)c1csc(NC(=O)Nc2ccccc2C(C)(C)C)n1 (stereo not drawn)	-8	14	nt	1	nt	nt	nt	nt
CCc1ccc(S(=O)(=O)/N=C2\C=C(NS(=O)(=O)c3ccccc3)C(=O)c3ccccc32)cc1	19	59*	0	13	nt	14	89*	66*
CS(=O)(=O)c1ccc(-c2cnc3c(NC=O)cc(-c4ccsc4)cn23)cc1	-6	12	nt	-1	nt	nt	nt	nt
Cc1noc(NS(=O)(=O)c2ccc(N/C=C/C(=O)c3ccc(F)cc3)cc2)c1C	-2	14	-2	-1	348	-1	nt	nt
Cc1cc(C)nc(NS(=O)(=O)c2ccc(NC(=O)CSc3nc(-c4ccccc4)c(C#N)c(=O)[nH]3)cc2)n1	-8	45*	-1	-1	287	-1	30	7.4*
O=C(O)c1ccc(Cl)c(S(=O)(=O)Nc2ccccc2C(=O)Nc2ccc(Cl)cc2)c1	-12	45*	0	-1	612	5	46*	17*
Cc1ccc(S(=O)(=O)N2[C@@H](c3ccc(Cl)c(Cl)c3)C(C(=O)O)=C[C@H]2C(C)(C)C)cc1	-1	nt	0	2	385	8	nt	nt
CNC12CCc3cc(OC)c(OC)c(c31)-c1cc3c(cc1C2)OCO3 (stereo not drawn)	nt	0	nt	nt	nt	nt	nt	nt
CCOc1ccccc1/C=N/NC(=O)c1cccc(S(=O)(=O)N2CCOCC2)c1	-2	-1	-1	-2	517	-4	nt	nt
Cc1ccc(S(=O)(=O)Nc2cccc(S(=O)(=O)Nc3ccccc3C(=O)O)c2)c(C)c1	-1	67*	1	0	175	2	65*	26*
Cc1noc(NS(=O)(=O)c2ccc(NC(=O)CSc3nc4c(cc3C#N)CCCCC4)cc2)c1C	-2	42*	-1	-5	300	-4	34	8.2*
CCOC(=O)C(C)/C(C)=N/NC(=O)c1cc2ccccc2cc1O (stereo not drawn)	-6	44*	1	2	350	-7	13	6.7*
O=C(NCc1ccccc1)c1c[nH]c2ccc(S(=O)(=O)Nc3ccc4c(c3)OCCO4)cc2c1=O	-4	37*	-1	5	293	3	33	12*
Cn1c(COc2ccccc2)nnc1SCC(=O)Nc1ccccc1-c1ccccc1	nt	4	nt	nt	nt	nt	nt	nt
O=C1NN(c2ccc(Cl)c(Cl)c2)C(=O)/C1=C/c1ccc(-c2ccccc2C(=O)O)o1	-8	73*	4	3	182	-13	67*	26*
COc1ccc(C)cc1NC(=O)c1sc2ncn(CC(=O)N3CCCCC3)c(=O)c2c1C	-5	2	6	-1	178	-2	nt	nt
